Data set [1] in a line: Storage stability of solid. Format: physicochemical. The following applies: crystalline solid; ambient conditions; several months.
The subject of data set [2] is Escherichia coli (ATCC 25922). In words: Antibacterial microbroth dilution. The following applies: 20 h exposure, LB broth. Format: cell-based. A digest of the protocol: (§1)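 Broth microdilution per CLSI in LB broth. A 20 mM test-compound solution was diluted in LB broth. Organisms were exposed to compound for 20 h, then growth inhibition was scored to define the MIC. Ampicillin was the positive control.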

Data set [3] has as its system Human Embryonic Kidney (HEK-293) cells. In words: Mammalian cell susceptibility assay, HEK-293. Format: cell-based. The following applies: HEK293, read-out: growth inhibition, HEK293.
Data set [4] is described as follows: Aqueous solubility. The data set is classed as physicochemical.
Data set [5] has as its system faecal microbiome. In words: Microbiome assessment. Format: in vivo, outbred Swiss mice. A digest of the protocol: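 Three groups of 12 outbred Swiss mice received vehicle control, metronidazole 100 mg/kg or test compound 7.4 mg/kg daily on days 1, 2 and 3. Faecal samples were collected from individual animals on days 0–5 and stored at room temperature in 80% ethanol. About 0.2 g of each sample was homogenised with glass beads in lysis buffer for 16S rRNA profiling.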

The subject of data set [6] is Staphylococcus aureus (ATCC 29213). In words: Antibacterial microbroth dilution. The data set is classed as cell-based. The following applies: 20 h exposure, LB broth. A digest of the protocol:
as §1

Data set [7] relates to G. duodenalis BAH2c2. The data set can be described thus: In vivo efficacy in mouse model of giardiasis. Also noted: species or system outbred Swiss mice. The method in brief: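 Seven-day-old outbred Swiss pups (groups of ten) were orally gavaged with 10^5 BAH2c2 trophozoites in 0.9% saline. Faecal cysts were tracked daily by centrifugal flotation and immunofluorescence counting. About 1 week post-infection, mice received oral gavage once daily for three days: vehicle, test compound, or metronidazole 100 mg/kg. The next day, small-intestine trophozoites were counted manually and large-intestine cysts per gram. Efficacy followed WAAVP guidelines; groups were compared by t-test.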

In data set [8] the test system is assemblage B G. duodenalis BRIS/91/HEPU/1279 trophozoites. The data set can be described thus: G. duodenalis compound susceptibility assay. The data set is classed as cell-based. The following applies: Giardia duodenalis.
Data set [9] relates to Enterococci faecalis (ATCC 29212). In words: Antibacterial microbroth dilution. The data set is classed as cell-based. The following applies: 20 h exposure, LB broth. A digest of the protocol:
as §1

In data set [10] the test system is BRIS/91/HEPU/1279 trophozoites. The data set can be described thus: Minimum lethal concentration. Format: cell-based, Giardia duodenalis. The following applies: 48 h exposure, then four days in culture. A digest of the protocol:
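Assemblage B BRIS/91/HEPU/1279 trophozoites in modified TYI-S-33 were exposed to compound for 48 h. They were then returned to drug-free culture for four more days and imaged by brightfield at 10x to judge regrowth. Albendazole ran alongside. Experiments were done at least three times in duplicate.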

The subject of data set [11] is Plasmodium falciparum 3D7 asexual erythrocytic parasites. The data set can be described thus: 48 h [3H]-hypoxanthine incorporation assay. Format: cell-based. The following applies: for IC50: Plasmodium falciparum, 3D7, 48 h, read-out: IC50 (M; mean ± SD) P. falciparum; for average % inhibition at highest concentration tested, P. falciparum: at 5.0 × 10^−5 M (50 μM), 50 µM. A digest of the protocol: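 Compound exposure and [3H]-hypoxanthine uptake ran 48 h. Controls were uninfected RBC background, untreated, DMSO vehicle and chloroquine. % inhibition was taken versus matched vehicle minus background. At least two independent assays were run in triplicate. Where no IC50 could be fitted, % inhibition at the highest concentration was reported.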

In data set [12] the test system is MTZ resistant assemblage B BRIS/91/HEPU/1279m1 parasites. In words: G. duodenalis compound susceptibility assay. The following applies: Giardia duodenalis, 48 h, read-out: IC50 (nM; mean ± SD) AB-MTZ. Format: cell-based. A digest of the protocol: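 The metronidazole-resistant assemblage B line was kept in modified TYI-S-33 with 10% heat-inactivated FBS and penicillin/streptomycin under 15 µM metronidazole, withdrawn two days before testing. Trophozoites had 48 h dose-response exposure and were scored by automated microscopy, at least three times in triplicate. Inhibition was taken versus DMSO vehicle minus media background. IC50 came from 4-parameter variable-slope nonlinear regression.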

Data set [13] deals with G. duodenalis BRIS/87/HEPU/713 assemblage A. In words: G. duodenalis compound susceptibility assay. The following applies: Giardia duodenalis, 48 h, read-out: IC50 (nM; mean ± SD) AA. The data set is classed as cell-based.
For data set [14], the system named is L. donovani DD8 amastigotes. In words: L. donovani intracellular amastigote imaging assay in THP-1 cells. Format: cell-based. The conditions noted are these: Leishmania donovani, THP-1, 96 h, read-out: IC50 (M; mean ± SD) L. donovani. A digest of the protocol: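 L. donovani DD8 promastigotes were kept in modified M199 Hanks medium, pH 6.8, with 10% heat-inactivated FBS at 27 °C. PMA-differentiated THP-1 cells were infected with metacyclic promastigotes (1:5 host:parasite), then exposed 96 h to 80–0.004 µM final. Cells were fixed in 4% paraformaldehyde, stained with SYBR green/CellMask Deep Red and imaged at 20x; an infected cell held >3 parasites. Controls were 2 µM amphotericin B and 0.4% DMSO. Assays ran twice in triplicate; IC50 came from 4-parameter regression.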

Data set [15] relates to Neonatal Foreskin Fibroblasts (NFF). In words: Mammalian cell susceptibility assay. The data set is classed as cell-based, human. The following applies: for IC50: read-out: IC50 (M; mean ± SD) NFF; for Selectivity: NFF IC50 / Giardia IC50.
Data set [16] relates to Trypanosoma cruzi Tulahuen strain intracellular amastigotes. The data set can be described thus: T. cruzi intracellular amastigote imaging assay in 3T3 cells. The following applies: for IC50: Trypanosoma cruzi, TULAHUEN, NIH3T3, read-out: IC50 (M; mean ± SD) T. cruzi. Format: cell-based. The method in brief: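 T. cruzi Tulahuen was maintained in 3T3 fibroblasts in phenol red-free RPMI with 10% FBS and passaged with freshly egressed trypomastigotes. Intracellular amastigotes were scored by high-content imaging, with final concentrations up to 73.2 µM. Each compound was run as single point over three experimental replicates. Controls were 30 µM puromycin (host cells) and 12 µM nifurtimox (amastigotes). IC50 came from 4-parameter variable-slope nonlinear regression.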

The subject of data set [17] is Giardia. The conditions noted are these: in humans; ref Nabarro et al., 2015; cited from earlier work.
[18] abbreviates: 0.74 mg/kg for three days, oral gavage, PBS vehicle.
Where [19] appears, read: 7.4 mg/kg daily for three days, 50%PBS/DMSO vehicle, P > 0.05.
[20] abbreviates: 48 h, read-out: IC50 (M; mean ± SD) Giardia (48h), Compounds Australia samples, assemblage B BRIS/91/HEPU/1279 trophozoites, 48 h, > = highest concentration tested.
Setting [21] is: read-out: IC50 (M; mean ± SD) Giardia AB, purchased (ChemDiv) or synthesized batches, assemblage B BRIS/91/HEPU/1279.
[22] abbreviates: 100 mg/kg for three days, positive control, first experiment.

The text below walks through data of publication PMC10560980 (International Journal for Parasitology: Drugs and Drug …, 2023).

SMILES strings stand for the structures. “Also recorded” adds a separate entry of the source. Read-outs that look alike come from different tables or passages of the source. Some results are limits rather than exact numbers.

`Cc1cc2[nH]c(C(=O)Nc3ccccc3Cl)c(CN3CCOCC3)c2s1` [Compound 2, N-(2-chlorophenyl)-2-methyl-6-(morpholinomethyl)-4H-thieno [3,2-b]pyrrole-5-carboxamide]: in data set [1], the stability to storage result is reported as “stable”. The “MIC (M) E. coli” value in [2] is greater than 0.0002 M. Also, the inhibition at 100 µM in data set [3] was less than 50%; in [15] (Homo sapiens, Fibroblast, read-out: growth inhibition, NFF) it was less than 50%. Moreover, the aqueous solubility entry in data set [4] is listed as “poor”. Also, the “change in bacterial profile of faecal microbiome” value in data set [5] (7.4 mg/kg daily for three days) is “does not impact the normal gut microbiota; also recorded: did not detect any significant (P < 0.05) changes in the bacterial profile; also recorded: did not significantly impact the gut microbial diversity”. Moreover, the “MIC (M) S. aureus” value in [6] was greater than 0.0002 M. Also, the “reduction of cyst burden vs vehicle” value in data set [7] (setting [18]) turned out to be 98.8%; in [7] (setting [19]) it was 80.1%. Besides, the “reduction of trophozoite burden vs vehicle” value in [7] (setting [18]) turned out to be 73.5%; in [7] (setting [19]), 54.2%. The IC50 in data set [8] (setting [20]) is 310 nM; in [8] (48 h, read-out: IC50 (nM; mean ± SD) AB, purchased/resynthesised batches, 48 h, BRIS/91/HEPU/1279 assemblage B) it was 8.6 to 12 nM; in [8] (setting [21]) it was 12 nM; in data set [11], greater than 50000 nM; in [12], 5.5 nM; in data set [13] it was 10 nM. In addition, the IC50 in data set [14] was greater than 80000 nM; in data set [15] (Homo sapiens, Fibroblast), greater than 10000 nM; in [16] it was greater than 73000 nM. For the same compound, the “MIC (M) E. faecalis” value in [9] was greater than 0.0002 M. Also, in data set [10], the “minimum lethal concentration (MLC)” value was 0.062 µM. In addition, the entries for the “average % inhibition at highest concentration tested, P. falciparum” value in data set [11] and in data set [11] (listed as 2b) were less than 50% and 2.0%, respectively. In data set [15], the Selectivity is greater than 32. This compound had a selectivity indices in data set [15] (follow up studies, NFF and HEK293 vs Giardia) greater than 8333. Besides, the “growth inhibition, T. cruzi” value in [16] (up to highest concentration tested) is recorded as less than 50%.
As to `CC1(C)S[C@@H]2[C@H](NC(=O)[C@H](N)c3ccccc3)C(=O)N2[C@H]1C(=O)O` [AMP, ampicillin, reference compound], the “MIC (M) E. coli” value in data set [2] is less than 3.7e-05 M. In addition, the “MIC (M) S. aureus” value in data set [6] is less than 3.7e-05 M. In addition, the “MIC (M) E. faecalis” value in data set [9] was less than 3.7e-05 M.
For `CCN(CC)CCCC(C)Nc1ccnc2cc(Cl)ccc12` (stereo not shown) [CQ, chloroquine, reference compound], the 50% inhibitory concentration (IC50) was determined as 14 nM in data set [11] and 31000 nM in data set [15] (Homo sapiens, Fibroblast).
Consider `CCCSc1ccc2nc(NC(=O)OC)[nH]c2c1` [ABZ, Albendazole, reference compound], for which the IC50 in data set [8] (setting [20]) was determined as 57 nM; in [8] (setting [21]), 57 nM; in data set [15] (Homo sapiens, Fibroblast) it was 1100 nM. For the same compound, in [10], the “minimum lethal concentration (MLC)” value turned out to be 0.15 µM. In [15], this compound yielded a Selectivity of 19.3.
Take `CC1CS(=O)(=O)CCN1/N=C/c1ccc([N+](=O)[O-])o1` (stereo not shown) [NFX, nifurtimox, reference compound]: in data set [16], the half-inhibitory concentration (IC50) came out at 980 nM.
With `C[C@@H]1[C@H](O)[C@@H](C)/C=C/C=C/C=C/C=C/C=C/C=C/C=C/[C@H](O[C@@H]2O[C@H](C)[C@@H](O)[C@H](N)[C@@H]2O)C[C@@H]2O[C@](O)(C[C@@H](O)C[C@@H](O)[C@H](O)CC[C@@H](O)C[C@@H](O)CC(=O)O[C@H]1C)C[C@H](O)[C@H]2C(=O)O` [AMB, Amphotericin B, reference compound], the concentration for half-maximal inhibition (IC50) in data set [14] was determined as 87 nM.
With `Cc1ncc([N+](=O)[O-])n1CCO` [MTZ, metronidazole, reference compound], the reported failure rates result in data set [17] was “up to 40%”. Further, in data set [5] (100 mg/kg daily for three days), the “change in bacterial profile of faecal microbiome” value was “significant shift from the vehicle (DMSO/PBS) and compound 2 exposed mice from Day 1–3”. Moreover, in data set [7] (setting [22]), the “reduction of cyst burden vs vehicle” value stood at 65.6% and the “reduction of trophozoite burden vs vehicle” value was determined as 98.1%.
